Compound activity deposited in PubChem BioAssay by several laboratories.
IMP-1 inhibitor = blocks Pseudomonas aeruginosa IMP-1 metallo-beta-lactamase; inhibition, % at 5.6 µM; purified IMP-1, nitrocefin hydrolysis, epi-absorbance fluorescence; actives 0.45% (n = 290,000); AID 1556;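 active = inhibition above the mean plus 3 SD of all compounds in the same screening run, cut at about 4.5% in these data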
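assay system = purified recombinant IMP-1 metallo-beta-lactamase enzyme | schedule = 15 min preincubation plus 25 min reaction at 25 °C | signal = Epi-absorbance fluorescence, 480 nm excitation, 530 nm emission | read-out basis = percent inhibition from optical density relative to buffer-blank wells | controls = IMP-1 with DMSO as 0%, enzyme-free DMSO as 100%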
TMEM16A inh = inhibitors of mouse TMEM16A calcium-activated chloride channel; Q8BHY3; HEK293 TMEM16A/YFP iodide influx fluorescence, ionomycin; normalized B-score (activity score, 25-100; higher = stronger inhibition) at 10 µM; actives 1.2% (n = 310,000); AID 588511;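 active = ratio plate-corrected score three or more library SD toward inhibition, starting fluorescence score within five deviations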;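 also: score derived from kinetic fluorescence span divided by baseline fluorescence per well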
Target sequence (Q8BHY3 whole entry, looked up): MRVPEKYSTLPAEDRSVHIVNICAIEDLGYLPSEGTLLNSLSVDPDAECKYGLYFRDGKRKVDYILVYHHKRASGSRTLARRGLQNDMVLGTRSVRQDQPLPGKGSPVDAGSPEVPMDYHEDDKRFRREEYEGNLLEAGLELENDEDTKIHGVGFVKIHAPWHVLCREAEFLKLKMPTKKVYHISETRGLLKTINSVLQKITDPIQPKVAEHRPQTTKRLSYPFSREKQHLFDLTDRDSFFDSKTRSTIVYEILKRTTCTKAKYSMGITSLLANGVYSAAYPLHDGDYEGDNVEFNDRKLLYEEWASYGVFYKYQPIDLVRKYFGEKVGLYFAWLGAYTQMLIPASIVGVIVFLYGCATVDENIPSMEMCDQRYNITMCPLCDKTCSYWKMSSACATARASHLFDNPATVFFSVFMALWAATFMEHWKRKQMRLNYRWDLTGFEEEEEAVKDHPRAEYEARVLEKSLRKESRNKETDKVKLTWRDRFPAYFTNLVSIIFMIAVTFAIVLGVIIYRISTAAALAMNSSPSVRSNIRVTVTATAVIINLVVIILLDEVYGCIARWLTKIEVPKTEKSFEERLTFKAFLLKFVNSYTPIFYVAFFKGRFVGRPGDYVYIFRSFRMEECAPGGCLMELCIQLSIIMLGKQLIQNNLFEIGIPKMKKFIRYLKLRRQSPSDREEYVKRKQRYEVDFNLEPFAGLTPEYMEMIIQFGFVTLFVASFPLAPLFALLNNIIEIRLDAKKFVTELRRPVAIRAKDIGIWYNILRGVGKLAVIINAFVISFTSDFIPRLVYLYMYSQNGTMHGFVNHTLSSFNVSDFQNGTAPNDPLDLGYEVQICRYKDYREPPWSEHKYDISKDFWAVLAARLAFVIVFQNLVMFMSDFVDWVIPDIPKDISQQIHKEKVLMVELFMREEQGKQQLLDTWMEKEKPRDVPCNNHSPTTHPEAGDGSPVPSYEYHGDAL
CHT block = inhibits the human high affinity choline transporter. Q9GZV3. CHT-expressing cells, membrane potential dye, choline response; hits give low values. B-score at 10 µM. actives 0.86% (n = 310,000);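 active = B-score over 3 SD under the library average, and starting fluorescence ratio not unusually high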;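 also: choline stimulus applied at its EC90 after an EC20 pre-addition; B-score computed on integrated fluorescence ratio after choline addition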
CHT allo act = human CHT allosteric activation | actives 0.49% (n = 310,000) | CHT-expressing cells, membrane potential dye, choline EC20; hits give high values; LV-AA mutant CHT in HEK293 cells | B-score at 10 µM;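 active = initial fluorescence not abnormally high and integrated response B-score, plate-corrected, over 3 SD above library mean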
ANO1 activ = mouse TMEM16A channel activation, primary screen. Q8BHY3. HEK293 TMEM16A/YFP-H148Q/I152L, iodide quench fluorescence; hits give low values. B-score at 10 µM. actives 0.3% (n = 340,000). AID 623877;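 active = fluorescence-ratio B-score plate-corrected deviation score at least 3 library SD below zero, with starting fluorescence score within 5 deviations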;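 also: channel opened by trigger with iodide after compound preincubation; score built on the fluorescence ratio of max minus min over baseline; more negative score means more quench and so TMEM16A activation or potentiation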
VIM-2 inhibitor = inhibitors of Pseudomonas aeruginosa VIM-2 metallo-beta-lactamase | purified VIM-2, nitrocefin hydrolysis, epi-absorbance fluorescence | inhibition, % at 5.6 µM | actives 0.89% (n = 290,000) | AID 1527;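 active = inhibition above the mean of all tested compounds plus 3 SD, cutoff set per screening run, cut at about 7.5% in these data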;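 also: red hydrolysis product quenches plate fluorescence so inhibitors raise well fluorescence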
Each line names hits and unclear results; the compound was inactive in the other large screens. In the library only some 3.4% were active in any assay of this set; here they are far more common.

COCCNC(=O)/C(C#N)=C/c1c(N2CCCCCC2)nc2ccccn2c1=O	none
Cc1c(Cc2ccccc2)c(=O)oc2c(C)c(OCc3nn[nH]n3)ccc12	none
COc1ccccc1C(=O)N1c2ccccc2Sc2ccccc21	none
Cc1cc(C)c(S(=O)(=O)N2CCCC(C(=O)NCc3ccncc3)C2)c(C)c1 (stereo unspecified)	none
CC(C)NC(=O)CSc1nc(Cc2ccccc2)nc2ccccc12	none
Cc1ccc(C)c(OCc2cc(C(=O)N(C)Cc3nccs3)no2)c1	none
CN(Cc1ccc(Cl)cc1)C(=O)c1ccccc1SCC(=O)N1CCCC1	none (no result: IMP-1 inhibitor, TMEM16A inh, CHT block, CHT allo act, VIM-2 inhibitor)
Cc1c[nH]c2cccc(OCC(CNC(C)(C)C)OC(=O)c3ccccc3)c12 (stereo unspecified)	CHT block -11.3
COCCNC(=O)CSc1ccccc1C(=O)NC1CCCc2ccccc21 (stereo unspecified)	none
C=CCN(Cc1nc(-c2ccc(OC)cc2)no1)C(=O)c1ccc2c(c1)OCO2	none
COc1ccccc1C1CC(c2cccc(NS(C)(=O)=O)c2)=NN1S(=O)(=O)c1ccccc1 (stereo unspecified)	ANO1 activ -5
Cc1cccnc1NC(=S)NC(=O)c1cccs1	TMEM16A inh 25
COCCNC(=O)c1cc(S(=O)(=O)N2CCOCC2)ccc1SCc1cccc(OC)c1OC	none
CCOc1ccccc1C(=O)OCC(=O)Nc1cc(S(=O)(=O)N2CCOCC2)ccc1C	ANO1 activ -42 (no result: IMP-1 inhibitor, TMEM16A inh, CHT block, CHT allo act, VIM-2 inhibitor)
CCOc1ccccc1NC(=O)CSc1nnc(CNC(=O)c2cccs2)o1	none
Cc1nn(-c2ccccc2)c(Cl)c1C(=O)N1CCN(c2ncnc3c2cnn3-c2ccccc2)CC1	TMEM16A inh 25
Cc1cc2ccccc2n1CCNC(=O)C1CCCCC1	none
O=C(Nc1ccc(Cl)c(Cl)c1)c1csc(-c2ccccc2)n1	none
O=C(NNC(=S)Nc1cccc2ccccc12)c1cccc(Br)c1	TMEM16A inh 25
O=C(CCS(=O)(=O)c1cccc2nonc12)NCc1ccc(Cl)cc1	none
O=C(CN1C(=O)/C(=C/c2ccc(F)cc2)SC1=S)NC1CCS(=O)(=O)C1 (stereo unspecified)	IMP-1 inhibitor 10.5
Nc1nc(NCCCN2CCOCC2)nc(Nc2ccc(F)cc2)c1[N+](=O)[O-]	VIM-2 inhibitor 8.1
CCn1c(SCc2nc3ccccc3s2)nnc1-c1cccs1	none
c1ccc(CN2C3=NCCN3c3ccccc32)cc1	none
O=S(=O)(Nc1ncnc2sc3c(c12)CCC3)c1ccc2ccccc2c1	TMEM16A inh 100
O=C(NCCO)C(=O)NCC1OCCCN1S(=O)(=O)c1cc(F)ccc1F (stereo unspecified)	none
Cc1ncc([N+](=O)[O-])n1CCOC(=O)c1ccc(Cl)cc1Cl	VIM-2 inhibitor 9.7
CC(C)OC(=O)c1cccc2c1C(=O)c1ccccc1-2	VIM-2 inhibitor 10.2
Cc1ccc(-c2nn(-c3ccccc3)cc2CSC(=N)N)cc1	TMEM16A inh 25
C=C(C)COc1ccc(-c2[nH]ncc2Oc2ccccc2OCC)c(O)c1	TMEM16A inh 100
Cc1nnc(SCCCN2C(=O)c3ccccc3C2=O)o1	none
Cc1ccc(NC(=O)CSc2nc3ccccc3c(=O)n2CCCC(=O)N2CCCC2)cc1	IMP-1 inhibitor 10.1
O=C(COC(=O)COc1ccc(Cl)cc1Cl)NC1CCCC1	none (no result: IMP-1 inhibitor, TMEM16A inh, CHT block, CHT allo act, VIM-2 inhibitor)
O=C(Nc1ccc(F)c(F)c1)c1cc(S(=O)(=O)N2CCN(c3ccccn3)CC2)ccc1F	IMP-1 inhibitor 4.6
CC(C)(Sc1ccc(CCN(CCCCC2CCCCC2)C(=O)NC2CCCCC2)cc1)C(=O)O	TMEM16A inh 100 (no result: IMP-1 inhibitor, VIM-2 inhibitor)
CCOc1ccccc1C(=O)N1CCN(c2cccc(Cl)c2)CC1	CHT allo act 12
C=CCN=C1S/C(=C\N(C)C)C(=O)N1S(=O)(=O)c1ccc(C)cc1	none (no result: IMP-1 inhibitor, TMEM16A inh, CHT block, CHT allo act, VIM-2 inhibitor)
COc1ccc(CN(C(=O)Cc2c[nH]c3ccccc23)C(C(=O)NC2CCCCC2)c2ccc(C)o2)cc1 (stereo unspecified)	IMP-1 inhibitor 49
O=C(O)CN1C(=O)/C(=C\c2cc([N+](=O)[O-])ccc2OCc2ccccc2Cl)SC1=S	CHT block -6.17
COC(=O)c1cc(N=C(N)N=C(N)N)cc(C(=O)OC)c1	VIM-2 inhibitor 9.0
CCOC(=O)c1ccc(Oc2coc3cc(O)ccc3c2=O)cc1	none
